Test results as given in ChEMBL document CHEMBL1157011, “8-Sulfonyl-substituted tetrahydro-1H-pyrido[4,3-b]indoles as 5-HT6 receptor antagonists” (Eur J Med Chem, 2010).
Each block holds one compound with its values, some of them ahead of it. The source made the active and inactive calls. No cut-off for these calls is given here.

Columns and labels:
[1] = target: T1, 5-hydroxytryptamine receptor 6 (Homo sapiens, UniProt P50406); test: Antagonist activity at human recombinant 5HT6 receptor expressed in HEK293 cells assessed as inhibition of serotonin-induced cAMP production by LANCE assay; type: functional, cell-based; settings: read-out: IC50
Procedure, shortened: (§1)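 HEK-293 cells with a tetracycline-inducible (T-Rex) human 5-HT6 receptor, grown in DMEM/10% FBS with blasticidin S and zeocin and induced with tetracycline the day before. Medium was swapped for HBSS with 1 mM MgCl2, 1 mM CaCl2, IBMX and 5 mM HEPES, pH 7.4. Compounds (0.1% DMSO) were added 15 min at RT, then 10 nM serotonin for 30 min. cAMP read by LANCE; 2 independent experiments in duplicate.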

[2] = target: T1, 5-hydroxytryptamine receptor 6; test: Antagonist activity at human recombinant 5HT6 receptor expressed in HEK293 cells assessed as inhibition of serotonin-induced cAMP production by LANCE assay relative to serotonin; type: functional, cell-based; procedure, shortened: as §1
[3] = target: 5-hydroxytryptamine receptor 2A (Homo sapiens) (UniProt P28223); test: Binding affinity to 5HT2A receptor at 1 uM by radioligand displacement assay
Procedure, shortened: (§2)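 Target specificity panel: single-concentration competitive displacement of each target's radioligand, with compound at 1 µM or 10 µM as stated per line. Run by an outside contract lab under its internal protocols; mean ± SE, n = 2.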

[4] = target: 5-hydroxytryptamine receptor 2B (Homo sapiens) (UniProt P41595); test: Binding affinity to 5HT2B receptor at 1 uM by radioligand displacement assay; procedure, shortened: as §2
[5] = target: T2, 5-hydroxytryptamine receptor 2C (Homo sapiens) (UniProt P28335); test: Binding affinity to 5HT2C receptor at 1 uM by radioligand displacement assay; procedure, shortened: as §2
T2 sequence (whole entry): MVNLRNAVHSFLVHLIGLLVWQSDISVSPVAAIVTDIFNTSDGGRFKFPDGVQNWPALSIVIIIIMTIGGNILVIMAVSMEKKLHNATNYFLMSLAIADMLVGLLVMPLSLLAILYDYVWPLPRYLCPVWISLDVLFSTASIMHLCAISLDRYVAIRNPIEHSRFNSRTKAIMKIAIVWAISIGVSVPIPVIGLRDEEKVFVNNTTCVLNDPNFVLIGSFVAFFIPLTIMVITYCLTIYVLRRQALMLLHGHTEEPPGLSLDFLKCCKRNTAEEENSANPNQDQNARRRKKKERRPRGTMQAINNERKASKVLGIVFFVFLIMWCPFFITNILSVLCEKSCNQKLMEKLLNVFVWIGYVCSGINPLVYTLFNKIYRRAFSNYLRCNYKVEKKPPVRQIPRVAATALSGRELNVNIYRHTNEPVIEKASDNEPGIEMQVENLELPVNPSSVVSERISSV

[6] = target: T1, 5-hydroxytryptamine receptor 6; test: Binding affinity to human recombinant 5HT6 receptor at 1 uM by radioligand displacement assay; procedure, shortened: as §2
[7] = target: T3, 5-hydroxytryptamine receptor 7 (Homo sapiens, UniProt P34969); test: Binding affinity to 5HT7 receptor at 1 uM by radioligand displacement assay; procedure, shortened: as §2
[8] = target: T4, Alpha-2A adrenergic receptor (Homo sapiens) (UniProt P08913); test: Binding affinity to adrenergic alpha2A receptor at 1 uM by radioligand displacement assay; procedure, shortened: as §2
T4 sequence (whole entry): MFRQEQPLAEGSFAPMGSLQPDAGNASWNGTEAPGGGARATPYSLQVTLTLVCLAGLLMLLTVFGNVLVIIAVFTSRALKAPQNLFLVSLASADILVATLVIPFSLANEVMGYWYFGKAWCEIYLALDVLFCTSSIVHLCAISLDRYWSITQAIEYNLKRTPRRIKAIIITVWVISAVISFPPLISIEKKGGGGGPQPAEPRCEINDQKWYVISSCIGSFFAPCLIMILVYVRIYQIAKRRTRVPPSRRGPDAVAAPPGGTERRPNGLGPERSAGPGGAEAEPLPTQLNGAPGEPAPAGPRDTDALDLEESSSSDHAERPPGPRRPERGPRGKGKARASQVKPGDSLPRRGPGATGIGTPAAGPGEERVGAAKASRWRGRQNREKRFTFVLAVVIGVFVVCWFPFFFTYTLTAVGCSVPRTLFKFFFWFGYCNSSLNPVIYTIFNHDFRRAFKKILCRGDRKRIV

[9] = target: Sigma non-opioid intracellular receptor 1 (Homo sapiens) (UniProt Q99720); test: Binding affinity to sigma 1 receptor at 1 uM by radioligand displacement assay; procedure, shortened: as §2
[10] = target: T5, Alpha-1A adrenergic receptor (Homo sapiens) (UniProt P35348); test: Binding affinity to adrenergic alpha1A receptor at 1 uM by radioligand displacement assay; procedure, shortened: as §2
T5 sequence (whole entry): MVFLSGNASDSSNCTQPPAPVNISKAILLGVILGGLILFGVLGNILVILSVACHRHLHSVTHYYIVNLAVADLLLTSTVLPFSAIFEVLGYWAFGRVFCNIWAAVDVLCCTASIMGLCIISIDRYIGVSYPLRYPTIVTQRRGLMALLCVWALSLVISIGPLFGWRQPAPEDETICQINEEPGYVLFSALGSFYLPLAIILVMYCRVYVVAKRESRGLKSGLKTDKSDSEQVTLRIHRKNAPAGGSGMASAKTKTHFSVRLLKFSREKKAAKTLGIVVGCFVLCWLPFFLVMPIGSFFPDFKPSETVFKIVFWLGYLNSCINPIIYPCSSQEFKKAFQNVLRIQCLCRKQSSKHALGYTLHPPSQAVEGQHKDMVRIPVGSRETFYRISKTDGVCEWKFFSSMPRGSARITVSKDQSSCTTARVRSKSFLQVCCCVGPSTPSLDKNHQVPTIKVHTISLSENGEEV

[11] = target: T6, Alpha-1B adrenergic receptor (Homo sapiens) (UniProt P35368); test: Binding affinity to adrenergic Alpha-1B receptor at 1 uM by radioligand displacement assay; procedure, shortened: as §2
T6 sequence (whole entry): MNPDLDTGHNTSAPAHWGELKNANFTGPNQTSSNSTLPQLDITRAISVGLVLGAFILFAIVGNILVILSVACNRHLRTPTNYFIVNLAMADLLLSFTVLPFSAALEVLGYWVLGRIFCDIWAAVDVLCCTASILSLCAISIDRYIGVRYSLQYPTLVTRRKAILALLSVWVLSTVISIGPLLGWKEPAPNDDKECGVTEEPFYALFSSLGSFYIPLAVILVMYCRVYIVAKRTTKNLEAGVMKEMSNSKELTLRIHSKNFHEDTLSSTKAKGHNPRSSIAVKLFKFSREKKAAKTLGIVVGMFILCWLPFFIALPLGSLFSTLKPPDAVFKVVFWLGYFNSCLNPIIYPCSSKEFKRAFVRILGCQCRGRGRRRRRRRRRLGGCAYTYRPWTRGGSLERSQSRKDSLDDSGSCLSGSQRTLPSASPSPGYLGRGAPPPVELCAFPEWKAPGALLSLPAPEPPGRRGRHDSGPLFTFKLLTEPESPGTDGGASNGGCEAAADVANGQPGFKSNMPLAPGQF

[12] = target: T7, Alpha-1D adrenergic receptor (Homo sapiens) (UniProt P25100); test: Binding affinity to adrenergic Alpha-1D receptor at 1 uM by radioligand displacement assay; procedure, shortened: as §2
T7 sequence (whole entry): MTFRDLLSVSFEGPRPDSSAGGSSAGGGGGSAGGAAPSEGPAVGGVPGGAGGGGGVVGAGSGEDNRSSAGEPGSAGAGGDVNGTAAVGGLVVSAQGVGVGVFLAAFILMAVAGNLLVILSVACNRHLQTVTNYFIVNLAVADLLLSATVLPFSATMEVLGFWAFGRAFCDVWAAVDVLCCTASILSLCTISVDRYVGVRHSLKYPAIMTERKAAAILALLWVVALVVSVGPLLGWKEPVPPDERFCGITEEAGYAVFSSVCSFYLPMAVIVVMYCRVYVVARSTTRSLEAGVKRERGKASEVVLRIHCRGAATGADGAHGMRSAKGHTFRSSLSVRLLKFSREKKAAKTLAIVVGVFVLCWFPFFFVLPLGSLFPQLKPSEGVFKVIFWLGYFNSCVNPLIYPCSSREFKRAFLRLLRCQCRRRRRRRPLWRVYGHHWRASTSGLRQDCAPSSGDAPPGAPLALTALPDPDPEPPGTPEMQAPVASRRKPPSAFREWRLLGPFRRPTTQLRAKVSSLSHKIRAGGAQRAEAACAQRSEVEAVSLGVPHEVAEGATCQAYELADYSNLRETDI

[13] = Binding affinity to L-type calcium channel at 1 uM by radioligand displacement assay; procedure, shortened: as §2
[14] = target: D(3) dopamine receptor (Homo sapiens) (UniProt P35462); test: Binding affinity to dopamine D3 receptor at 1 uM by radioligand displacement assay; procedure, shortened: as §2
[15] = Binding affinity to glycine transporter at 1 uM by radioligand displacement assay; procedure, shortened: as §2
[16] = target: Sodium-dependent noradrenaline transporter (Homo sapiens) (UniProt P23975); test: Binding affinity to norepinephrine transporter at 1 uM by radioligand displacement assay; procedure, shortened: as §2
[17] = target: T8, 5-hydroxytryptamine receptor 1A (Homo sapiens, UniProt P08908); test: Binding affinity to 5HT1A receptor by radioligand displacement assay
T8 sequence (P08908 whole entry): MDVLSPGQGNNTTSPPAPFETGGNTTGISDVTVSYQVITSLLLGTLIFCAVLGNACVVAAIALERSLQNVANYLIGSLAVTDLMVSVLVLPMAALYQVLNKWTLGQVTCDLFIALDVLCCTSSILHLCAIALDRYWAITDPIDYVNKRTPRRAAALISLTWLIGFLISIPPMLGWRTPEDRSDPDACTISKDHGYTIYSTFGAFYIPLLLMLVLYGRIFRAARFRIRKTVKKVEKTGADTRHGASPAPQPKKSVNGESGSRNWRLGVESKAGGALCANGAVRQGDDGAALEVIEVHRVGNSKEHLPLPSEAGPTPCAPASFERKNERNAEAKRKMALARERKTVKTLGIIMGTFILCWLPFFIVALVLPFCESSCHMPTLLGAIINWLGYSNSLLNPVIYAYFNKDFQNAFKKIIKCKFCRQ

[18] = target: T2, 5-hydroxytryptamine receptor 2C (Homo sapiens); test: (§3) Binding affinity to 5HT2C receptor by radioligand displacement assay
Procedure, shortened: (§4)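 Competitive displacement of the corresponding radioligand, run by an outside contract lab under its internal protocols. Data from one representative experiment in duplicate.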

[19] = target: T9, 5-hydroxytryptamine receptor 2C (Homo sapiens, UniProt P28335); test: as §3; procedure, shortened: as §4
T9 sequence (P28335 whole entry): T2 sequence (whole entry)

[20] = target: T1, 5-hydroxytryptamine receptor 6; test: Binding affinity to human recombinant 5HT6 receptor by radioligand displacement assay; procedure, shortened: as §4
[21] = target: T3, 5-hydroxytryptamine receptor 7; test: Binding affinity to 5HT7 receptor by radioligand displacement assay; procedure, shortened: as §4
[22] = target: T6, Alpha-1B adrenergic receptor (Homo sapiens); test: Binding affinity to adrenergic Alpha-1B receptor at 10 uM by radioligand displacement assay; procedure, shortened: as §2
[23] = target: T7, Alpha-1D adrenergic receptor (Homo sapiens); test: Binding affinity to adrenergic Alpha-1D receptor at 10 uM by radioligand displacement assay; procedure, shortened: as §2
[24] = target: T4, Alpha-2A adrenergic receptor (Homo sapiens); test: Binding affinity to adrenergic alpha2A receptor at 10 uM by radioligand displacement assay; procedure, shortened: as §2
[25] = target: T5, Alpha-1A adrenergic receptor (Homo sapiens); test: Binding affinity to adrenergic alpha1A receptor at 10 uM by radioligand displacement assay; procedure, shortened: as §2
[26] = target: Sodium-dependent dopamine transporter (Homo sapiens) (UniProt Q01959); test: Binding affinity to dopamine transporter at 10 uM by radioligand displacement assay; procedure, shortened: as §2
[27] = target: Sodium-dependent noradrenaline transporter (Homo sapiens) (UniProt P23975); test: Binding affinity to norepinephrine transporter at 10 uM by radioligand displacement assay; procedure, shortened: as §2
[28] = target: D(3) dopamine receptor (Homo sapiens) (UniProt P35462); test: Binding affinity to dopamine D3 receptor at 10 uM by radioligand displacement assay; procedure, shortened: as §2
[29] = target: Sigma non-opioid intracellular receptor 1 (Homo sapiens) (UniProt Q99720); test: Binding affinity to sigma 1 receptor at 10 uM by radioligand displacement assay; procedure, shortened: as §2

T3 sequence (P34969 whole entry): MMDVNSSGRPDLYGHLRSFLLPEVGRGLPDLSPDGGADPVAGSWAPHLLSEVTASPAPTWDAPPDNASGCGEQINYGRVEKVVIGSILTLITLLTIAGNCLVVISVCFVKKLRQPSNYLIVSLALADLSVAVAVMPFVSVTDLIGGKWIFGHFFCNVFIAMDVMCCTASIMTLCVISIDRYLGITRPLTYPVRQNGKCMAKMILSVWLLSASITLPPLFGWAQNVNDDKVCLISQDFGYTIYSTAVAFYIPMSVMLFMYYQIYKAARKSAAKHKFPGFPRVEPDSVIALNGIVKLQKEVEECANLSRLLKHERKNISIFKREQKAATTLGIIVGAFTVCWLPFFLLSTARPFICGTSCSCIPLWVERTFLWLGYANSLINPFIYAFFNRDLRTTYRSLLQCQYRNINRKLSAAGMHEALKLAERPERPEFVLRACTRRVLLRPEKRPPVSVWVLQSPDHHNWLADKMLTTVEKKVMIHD
T1 sequence (P50406 whole entry): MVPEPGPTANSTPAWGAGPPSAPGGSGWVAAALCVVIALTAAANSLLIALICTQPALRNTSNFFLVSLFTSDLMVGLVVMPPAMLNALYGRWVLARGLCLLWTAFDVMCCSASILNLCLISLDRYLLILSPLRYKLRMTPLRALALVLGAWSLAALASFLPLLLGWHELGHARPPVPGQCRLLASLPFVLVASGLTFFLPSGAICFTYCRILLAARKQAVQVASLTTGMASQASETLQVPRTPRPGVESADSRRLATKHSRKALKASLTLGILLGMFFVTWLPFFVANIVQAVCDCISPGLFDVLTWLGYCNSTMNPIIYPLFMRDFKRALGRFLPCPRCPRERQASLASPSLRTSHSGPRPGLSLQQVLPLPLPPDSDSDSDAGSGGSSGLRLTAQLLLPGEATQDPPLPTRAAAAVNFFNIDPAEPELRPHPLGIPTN
Sequence of Sigma non-opioid intracellular receptor 1 (Homo sapiens) (Q99720 whole entry): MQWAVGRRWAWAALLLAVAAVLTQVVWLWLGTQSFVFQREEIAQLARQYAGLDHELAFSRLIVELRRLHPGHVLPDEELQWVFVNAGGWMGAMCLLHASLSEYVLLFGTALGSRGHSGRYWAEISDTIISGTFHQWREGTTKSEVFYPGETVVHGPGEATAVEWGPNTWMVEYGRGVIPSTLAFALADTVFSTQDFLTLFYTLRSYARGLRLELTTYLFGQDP
Sequence of Sodium-dependent noradrenaline transporter (Homo sapiens) (P23975 whole entry): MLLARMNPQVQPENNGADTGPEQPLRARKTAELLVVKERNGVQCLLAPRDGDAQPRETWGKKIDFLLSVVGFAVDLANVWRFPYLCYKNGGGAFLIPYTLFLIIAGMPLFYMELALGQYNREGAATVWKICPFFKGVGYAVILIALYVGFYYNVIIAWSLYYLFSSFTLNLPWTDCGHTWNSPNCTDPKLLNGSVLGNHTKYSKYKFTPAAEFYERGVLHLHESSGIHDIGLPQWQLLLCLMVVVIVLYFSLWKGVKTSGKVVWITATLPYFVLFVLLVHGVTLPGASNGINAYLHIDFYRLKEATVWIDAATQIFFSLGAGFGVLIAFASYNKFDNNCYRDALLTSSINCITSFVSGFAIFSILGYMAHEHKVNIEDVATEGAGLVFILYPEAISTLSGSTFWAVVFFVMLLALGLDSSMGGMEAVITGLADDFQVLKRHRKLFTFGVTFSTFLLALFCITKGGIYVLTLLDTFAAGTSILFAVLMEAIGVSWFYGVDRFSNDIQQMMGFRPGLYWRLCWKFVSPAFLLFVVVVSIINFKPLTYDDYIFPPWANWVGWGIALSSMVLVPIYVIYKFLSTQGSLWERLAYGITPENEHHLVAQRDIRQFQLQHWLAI
Sequence of D(3) dopamine receptor (Homo sapiens) (P35462 whole entry): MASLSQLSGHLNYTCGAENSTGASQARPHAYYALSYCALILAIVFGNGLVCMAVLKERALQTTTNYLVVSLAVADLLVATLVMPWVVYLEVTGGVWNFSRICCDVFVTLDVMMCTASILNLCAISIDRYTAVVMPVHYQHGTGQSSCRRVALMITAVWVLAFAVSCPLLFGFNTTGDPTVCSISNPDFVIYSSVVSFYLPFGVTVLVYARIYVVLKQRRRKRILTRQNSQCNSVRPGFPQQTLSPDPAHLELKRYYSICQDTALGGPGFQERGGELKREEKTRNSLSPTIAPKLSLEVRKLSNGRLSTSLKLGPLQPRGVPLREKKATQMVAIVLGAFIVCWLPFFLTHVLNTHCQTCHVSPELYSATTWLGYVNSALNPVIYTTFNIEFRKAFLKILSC
Sequence of Sodium-dependent dopamine transporter (Homo sapiens) (Q01959 whole entry): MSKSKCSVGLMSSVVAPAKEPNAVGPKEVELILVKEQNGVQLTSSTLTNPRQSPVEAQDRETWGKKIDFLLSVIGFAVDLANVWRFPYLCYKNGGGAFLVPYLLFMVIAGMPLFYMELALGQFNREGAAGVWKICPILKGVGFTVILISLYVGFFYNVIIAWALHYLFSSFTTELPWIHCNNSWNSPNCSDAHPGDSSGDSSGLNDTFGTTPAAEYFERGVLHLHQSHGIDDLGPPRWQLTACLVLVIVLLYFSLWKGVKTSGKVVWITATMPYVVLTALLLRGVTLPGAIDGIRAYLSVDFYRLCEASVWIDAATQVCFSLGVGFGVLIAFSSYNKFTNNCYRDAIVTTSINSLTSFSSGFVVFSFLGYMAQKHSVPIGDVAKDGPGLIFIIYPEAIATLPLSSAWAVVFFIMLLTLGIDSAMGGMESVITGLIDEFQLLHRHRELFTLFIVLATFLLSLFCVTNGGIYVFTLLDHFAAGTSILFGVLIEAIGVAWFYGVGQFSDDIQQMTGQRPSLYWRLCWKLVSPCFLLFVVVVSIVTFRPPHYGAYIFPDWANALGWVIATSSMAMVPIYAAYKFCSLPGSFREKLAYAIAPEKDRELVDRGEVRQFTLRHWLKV
Sequence of 5-hydroxytryptamine receptor 2B (Homo sapiens) (P41595 whole entry): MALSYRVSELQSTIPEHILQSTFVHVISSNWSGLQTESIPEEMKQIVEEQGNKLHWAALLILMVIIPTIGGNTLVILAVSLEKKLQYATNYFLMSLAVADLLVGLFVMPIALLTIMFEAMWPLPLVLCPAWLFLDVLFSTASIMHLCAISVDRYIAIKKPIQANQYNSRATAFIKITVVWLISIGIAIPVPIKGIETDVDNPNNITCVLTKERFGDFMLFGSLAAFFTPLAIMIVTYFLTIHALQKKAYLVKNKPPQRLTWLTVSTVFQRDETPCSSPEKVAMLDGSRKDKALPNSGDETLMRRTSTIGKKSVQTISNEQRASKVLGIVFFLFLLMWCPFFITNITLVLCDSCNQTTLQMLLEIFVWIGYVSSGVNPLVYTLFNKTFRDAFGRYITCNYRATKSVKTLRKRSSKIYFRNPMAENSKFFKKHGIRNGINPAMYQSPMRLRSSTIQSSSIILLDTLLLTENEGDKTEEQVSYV
Sequence of 5-hydroxytryptamine receptor 2A (Homo sapiens) (P28223 whole entry): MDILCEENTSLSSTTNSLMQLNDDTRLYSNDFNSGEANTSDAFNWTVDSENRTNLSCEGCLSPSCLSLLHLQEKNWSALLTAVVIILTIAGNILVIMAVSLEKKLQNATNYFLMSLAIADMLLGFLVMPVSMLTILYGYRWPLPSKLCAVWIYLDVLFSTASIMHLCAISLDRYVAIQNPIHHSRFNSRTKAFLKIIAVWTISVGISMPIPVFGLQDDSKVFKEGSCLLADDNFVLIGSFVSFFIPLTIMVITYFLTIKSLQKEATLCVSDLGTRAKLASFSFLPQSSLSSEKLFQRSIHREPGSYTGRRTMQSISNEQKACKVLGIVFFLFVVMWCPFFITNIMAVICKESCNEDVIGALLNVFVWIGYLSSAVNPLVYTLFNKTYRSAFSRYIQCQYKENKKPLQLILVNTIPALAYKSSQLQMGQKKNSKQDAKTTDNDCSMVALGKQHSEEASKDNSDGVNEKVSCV

SMILES: O=S(=O)(Nc1cccc(F)c1)c1ccc2[nH]c3c(c2c1)CN(Cc1ccccc1)CC3
IC50 [1]: 3900 nM
Imax [2]: 100%

SMILES: CN1CCc2[nH]c3ccc(S(=O)(=O)Nc4cccc(F)c4)cc3c2C1
Imax [2]: 100%
Activity [3]: 80%
Activity [4]: 80%
Activity [5]: 80%
Activity [6]: 80%
Activity [7]: 80%
Activity [8]: 60%
Activity [9]: 60%
Activity [10]: 20%
Activity [11]: 37%
Activity [12]: 29%
Activity [13]: 27%
Activity [14]: 35%
Activity [15]: 20%
Activity [16]: 15%
Ki [17]: 7 nM
Activity [18]: Dose-dependent effect
Ki [19]: 39 nM
Activity [20]: Dose-dependent effect
Ki [20]: 2.1 nM
Activity [21]: Dose-dependent effect
Ki [21]: 42 nM

SMILES: CN1CCN(S(=O)(=O)c2ccc3[nH]c4c(c3c2)CN(C)CC4)CC1
Imax [2]: 100%

SMILES: Cc1ccc(S(=O)(=O)n2c3c(c4cc(S(=O)(=O)c5ccccc5)ccc42)CN(C)CC3)cc1
IC50 [1]: 28000 nM
Imax [2]: 100%

Next, values leading:

Imax [2]: 100%
SMILES: CN1CCc2c(c3cc(S(=O)(=O)c4ccccc4)ccc3n2CCc2ccccn2)C1

Imax [2]: 100%
Activity [22]: Active
Activity [23]: Active
Activity [24]: Active
Activity [25]: Active
Activity [26]: Active
Activity [27]: Active
Activity [28]: Active
Activity [29]: Active
Ki [20]: 5.7 nM
SMILES: CN1CCc2c(c3cc(S(=O)(=O)c4ccccc4)ccc3n2C)C1
